Source: PubChem (several laboratories)
This is a sample that favours compounds with a hit; in the whole collection about 1% have one here.
T cell HTS = modulates CD8 T cell binding to vesicles; 2C CD8+ T cell-vesicle binding, flow cytometry; active compounds read low; response (vesicle binding), % at 7 µM; 0.068% of 330,000 active; AID 2052;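 active means response, share of CD8 T cells binding vesicles, and their 90th percentile fluorescence all below set limits, cut at about 80% in these data, passing the limit was not always enough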;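 further: values below 100% mean blocked vesicle binding to the CD8+ T cells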
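Test system: purified 2C TCR transgenic mouse naive CD8+ T cells. Probe or stimulus: QL9-peptide-loaded Drosophila micro-vesicles bearing Ld, ICAM-1 and B7-1. Incubation: binding step 1.5 h, 37 °C, antibody labelling 20 min, ice. Measured by: flow cytometry of vesicle-bound cells.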
UPR XBP1 act = activators of adaptive arm of unfolded protein response (XBP1); activation, % at 20 µM; 0.33% of 330,000 active; CHO-XBP1 luciferase reporter, IRE1-XBP1 UPR activation, luminescence; percent of tunicamycin response, DMSO as zero; AID 463104;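 active means versus positive control, 20 µM dose yields 30% or more activation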;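 further: 100% = tunicamycin at 10 µg/mL and 0% = DMSO only wells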
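Material: CHO cell line with stable XBP1 luciferase reporter; buffer or medium: F12 medium containing 10% fetal bovine serum; compound: single point, 20 µM final compound, 1% DMSO; incubation: 6 h treatment, 37 °C; measured by: glow luminescence from Steady-Glo reagent; evaluation: activation, % of tunicamycin; control set: tunicamycin high, DMSO low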
B2AR ag = agonists of human beta-2 adrenergic receptor inducing internalization; response, % (concentration not given with the values); 0.43% of 340,000 active; P07550; AID 504454; Am2.2-beta2AR cells, FAP receptor internalization, flow cytometry;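 active means response above a set limit, near 3 SD of response in nonfluorescent compounds, cut at about 42% in these data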
Target sequence (P07550 whole entry, looked up): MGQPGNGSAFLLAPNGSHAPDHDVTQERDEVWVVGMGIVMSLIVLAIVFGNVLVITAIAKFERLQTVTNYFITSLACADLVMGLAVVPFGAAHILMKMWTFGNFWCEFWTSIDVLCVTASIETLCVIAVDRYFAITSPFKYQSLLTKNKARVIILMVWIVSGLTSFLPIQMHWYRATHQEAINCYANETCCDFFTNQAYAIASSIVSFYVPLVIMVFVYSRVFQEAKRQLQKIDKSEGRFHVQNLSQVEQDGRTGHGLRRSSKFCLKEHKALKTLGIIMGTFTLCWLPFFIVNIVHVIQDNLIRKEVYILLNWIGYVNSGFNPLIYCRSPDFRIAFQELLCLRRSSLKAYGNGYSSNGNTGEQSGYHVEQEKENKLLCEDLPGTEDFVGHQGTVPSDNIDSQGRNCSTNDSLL
CHOP UPR activ = apoptotic UPR (CHOP) activation. 0.34% of 330,000 active. CHO-CHOP luciferase reporter, luminescence; percent of tunicamycin response over DMSO baseline. activation, % at 10 µM;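 active means at 10 µM dose, activation of 40% or more, normalized to positive control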;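 further: 100% = tunicamycin at 10 µg/mL and 0% = DMSO alone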
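assay system = CHO CHOP reporter cells | amount = 500 CHO-CHOP cells per well | buffer or medium = F12 with 10% FBS | incubation = 16-18 h cell attachment, then 6 h compound exposure, 37 °C | detection = luminescence read with Steady-Glo | read-out = percent activation relative to tunicamycin control | controls = tunicamycin high control, DMSO low control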
* hit, by the source's call; i = inactive; / = no result given.

SMILES	T cell HTS	UPR XBP1 act	B2AR ag	CHOP UPR activ
CC1(C)Cc2c(C#N)c(NC3CCCCC3)nc(-c3ccco3)c2CO1	0.0*	0	13	1
Cc1ccc(N/C=C/C(=O)c2cccs2)cc1C	199	-6	6	-2
Cc1ccc(S(=O)(=O)N[C@@H](Cc2ccccc2)C(=O)CCl)cc1	454	-5	53*	8
C/C(=N\NC(=O)c1nn(C)c(C)c1Br)c1ccc(NC(=O)c2ccc(C)s2)cc1	i	3	8	2
CCOc1ccccc1/C=C/c1onc(C)c1S(=O)(=O)N1CCC(C(=O)NC(C)C)CC1	751	0	10	-1
CCCCNc1c(-c2ccc(OC)c(SC3CCCCC3)c2)nc2ccc(C)cn12	150	-10	76*	-9
CCC(C)NC(=O)c1c(N)n(/N=C/c2ccccn2)c2nc3ccccc3nc12 (stereo unspecified)	267	5	17	5
Cc1ccc(C(=O)c2oc3ccccc3c2NC(=O)c2cc(-c3cc(C)ccc3O)n[nH]2)cc1	217	60*	2	10
CCNc1nc(NCC)n2c(SCC(=O)Nc3cccc(Cl)c3)nnc2n1	333	0	24	-1
O=C(NC(=S)Nc1ccc(NC(=O)c2ccccc2)cc1)c1ccc(F)cc1	470	5	-1	5
COc1cccc(C(=O)NCCn2ccc3ccccc32)c1	654	8	10	5
CC(=O)c1cccc(NC(=O)C(OC(=O)c2cccs2)c2ccccc2)c1 (stereo unspecified)	198	1	-5	2
O=C(c1ccc(N2C(=O)C3CC=C(Cl)CC3C2=O)cc1)N1CCCCC1 (stereo unspecified)	0.0*	-1	2	-1
O=C(Nc1ccc(OCc2ccccc2)cc1)c1cccs1	175	-2	-1	2
CCCCCCCC/C=C\CCCCCCCC(=O)NCCc1ccc(O)c(O)c1	599	17	34	148*
O=C(/C=C/c1c(Cl)cccc1Cl)Nc1ccncc1	0.0*	2	4	0
CC(C)CC(=O)/C(=C\c1ccc(Cl)cc1Cl)n1cncn1	/	/	47*	/
CCS(=O)(=O)c1ncc(Cl)c(C(=O)Nc2ccc(S(=O)(=O)N(C)c3ccccc3)cc2)n1	125	-11	-294	-11
O=C(OCc1nnc(-c2ccc(Cl)cc2)o1)c1ccc(O)cc1	170	1	-8	3
CCN(CC)c1ccc(NC(=O)C2=CC=CN3CCS(=O)(=O)N=C23)cc1	0.0*	3	9	2
O=C(NCc1nnc(SCc2ccc(F)cc2)n1-c1ccc(F)cc1)C12CC3CC(CC(C3)C1)C2	210	-7	7	1
COc1cc(C(=O)NC(=S)N2CCCCCC2)cc(OC)c1OC	978	0	-2	0
Cc1cccc(CS(=O)(=O)c2ncc(Cl)c(C(=O)NCc3ccccc3)n2)c1	377	-10	0	84*
COc1ccc(OC)c(C2C3=C(CCCC3=O)Nc3c2c(=O)n(C)c(=O)n3C)c1 (stereo unspecified)	470	-2	-4	-1
COc1ccc(C(=O)NCC(=O)OCC(=O)NC2CCCC2)cc1	244	-1	3	0
SMILES	T cell HTS	UPR XBP1 act	B2AR ag	CHOP UPR activ
O=C(c1ccc(-c2ccc([N+](=O)[O-])cc2)o1)N1CCCC(C(F)(F)F)C1 (stereo unspecified)	440	0	-7	3
CCN(c1ccc2c(c1)OCO2)S(=O)(=O)c1cc2c(cc1Br)CCN2C(=O)C1CC1	/	/	24	/
O=C(C[C@@H]1C/C=C\CC[C@H](Cc2ccc(F)cc2)C(=O)OC[C@@H](Cc2ccccc2)NC1=O)NCCO	280	-3	0	1
CS(=O)(=O)c1ccc(C(=O)OCc2nnc(-c3ccc(Cl)cc3)o2)cc1[N+](=O)[O-]	333	3	93*	2
CCN=c1scc(C)n1/N=C/c1cc(Br)c(O)c(Br)c1	580	2	6	-1
COc1ccccc1C1=NOC(COc2ccc3c(C)cc(=O)oc3c2)C1 (stereo unspecified)	717	16	44*	1
Cc1ccc(NC(=O)COC(=O)Cc2c(F)cccc2Cl)cc1S(=O)(=O)N1CCOCC1	367	2	-5	0
COc1ccc(C(=O)/C=C/C(=O)N(CC(=O)NC2CCCCC2)Cc2cccs2)c(O)c1	630	-9	115*	-9
COc1cccc(/C=N/Nc2ncnc3c2[nH]c2ccc(C)cc23)c1OC	260	7	52*	4
COc1ccc2c(c1)c1ccc3c(c1n2C)C(=O)C=CC3=O	/	-11	96*	-2
COc1ccc(-c2cc(-c3nc4ccccn4c3NCc3ccccc3)ccc2OC)cc1	356	-10	66*	-9
CCN1C/C(=C\c2cccc([N+](=O)[O-])c2)C(=O)/C(=C/c2cccc([N+](=O)[O-])c2)C1	/	/	85*	/
COc1ccc(/C=N/NC(=O)c2[nH]c3ccc(Br)cc3c2-c2ccccc2)cc1	293	10	27	1
CCN(CC(=O)NCc1cccs1)c1ccc(S(=O)(=O)N2CCN(C)CC2)cn1	41	-1	-3	0
O=C1ON=C(c2ccccc2)/C1=C/c1ccc(O)cc1	240	7	47*	10
CC1(C)Cc2c(c(N3CCOCC3)nc3sc4c(N5CCOCC5)nnnc4c23)CS1	0	58*	/	5
Cc1cccc(NC(=O)C2CC(=O)NC(Nc3nc4ccccc4s3)=N2)c1 (stereo unspecified)	199	-2	/	-2
O=S(=O)(c1ccc2c(c1)C(=NO)c1cc(S(=O)(=O)N3CCCCC3)ccc1-2)N1CCCCC1	421	134*	31	149*
CCOC(=O)C1=C(Cc2ccc(F)cc2)C(=O)c2ccccc2C1=O	i	-2	-168	125*
CCCCn1c(NC(=O)c2ccc(F)cc2)c(C#N)c2nc3ccccc3nc21	226	96*	/	2
O=C(O)Cc1cn(Cc2ccc(F)cc2)c2ccccc12	278	-2	7	47*
CCC(C(=O)OCC(=O)Nc1ccc(C)c(S(=O)(=O)N2CCOCC2)c1)c1ccccc1 (stereo unspecified)	208	-2	-2	1
O=C(Cn1cnc2cc([N+](=O)[O-])ccc2c1=O)Nc1cccc(S(=O)(=O)N2CCOCC2)c1	486	-3	0	1
N#CC(C#N)=Cc1cn(-c2ncc(C(F)(F)F)cc2Cl)c2ccccc12	371	-1	66*	2
O=C1C=CC(=O)c2c(O)c(N3CCN(CCO)CC3)c(Cl)c(O)c21	/	/	100*	/
SMILES	T cell HTS	UPR XBP1 act	B2AR ag	CHOP UPR activ
Oc1c(C=Nc2cccc3cccnc23)sc2ccccc12	372	39*	/	59*
CC(=O)Nc1cccc(OCCOc2cccc([N+](=O)[O-])c2)c1	/	/	-3	/
O=C(O)CCCNC(=O)OCc1ccccc1	220	-2	64*	0
COc1cc(NC(=O)C(c2ccccc2)c2ccccc2)c(C(=O)O)cc1OC	180	-7	6	-1
Cc1ccc2cc(CCNS(=O)(=O)c3ccc(F)cc3)c(=O)[nH]c2c1C	504	-4	43*	0
COCc1c(C(=O)OCC(=O)N2CCCC2=O)oc2ccccc12	288	-1	-5	1
COc1ccc(C(=O)N2CCN(c3ccc(NC(=O)Cc4ccccc4)cc3)CC2)cc1	0.0*	-4	0	0
COc1ccc(S(=O)(=O)NCCCN2CCOCC2)cc1F	215	-5	6	1
